Measured values published in ChEMBL document CHEMBL4339190, “2,6-Disubstituted imidazo[2,1-b][1,3,4]thiadiazole derivatives as potent staphylococcal biofilm inhibitors” (Eur J Med Chem, 2019).
Active and inactive are the calls of the source. The calls are words filed in the database; no cut-off is given here.

Assays:
Staphylococcus aureus [1] = test: Antibiofilm activity against Staphylococcus aureus ATCC 6538 incubated for 24 hrs by crystal violet-staining based assay; format: functional
How it was run: (§1)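 Biofilm prevention: 0.5 McFarland inoculum (2.5 µL) in 100 µL TSB with 2% w/v glucose, compound present from the start over 100–0.1 µg/mL, 37 °C 24 h. Washed with PBS, stained 0.1% w/v crystal violet 30 min, eluted with 33% v/v acetic acid, read at 570 nm. BIC50 (50% inhibition versus untreated control) derived by linear regression; triplicate, repeated at least twice.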

Escherichia coli [2] = test: Antibiofilm activity against Escherichia coli ATCC 25922 incubated for 24 hrs by crystal violet-staining based assay; format: functional; how it was run: as §1
[3] = system: Staphylococcus epidermidis; test: Antibiofilm activity against Staphylococcus epidermidis ATCC 12228 incubated for 24 hrs by crystal violet-staining based assay; format: functional; how it was run: as §1
Staphylococcus aureus [4] = test: Antimicrobial activity against Staphylococcus aureus ATCC 25923 assessed as growth inhibition of planktonic forms incubated for 24 hrs; format: organism-based; details: in vitro
How it was run: (§2)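 Broth microdilution in tryptic soy broth. Two-fold series 100 to 0.75 μg/mL made from a 1 mg/mL stock in 0.9% NaCl. Inoculum ~10⁶ cfu/mL taken from a 24 h culture, 37 °C 24 h.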

Staphylococcus aureus [5] = test: Antimicrobial activity against Staphylococcus aureus ATCC 6538 assessed as growth inhibition of planktonic forms incubated for 24 hrs; format: organism-based; details: in vitro; how it was run: as §2
Pseudomonas aeruginosa [6] = test: Antimicrobial activity against Pseudomonas aeruginosa ATCC 15442 assessed as growth inhibition of planktonic forms incubated for 24 hrs; format: organism-based; details: in vitro; how it was run: as §2
Staphylococcus aureus [7] = test: Antibiofilm activity against Staphylococcus aureus ATCC 25923 incubated for 24 hrs by crystal violet-staining based assay; format: functional; how it was run: as §1
Pseudomonas aeruginosa [8] = test: Antibiofilm activity against Pseudomonas aeruginosa ATCC 15442 incubated for 24 hrs by crystal violet-staining based assay; format: functional; how it was run: as §1
Escherichia coli [9] = test: Antimicrobial activity against Escherichia coli ATCC 25922 assessed as growth inhibition of planktonic forms incubated for 24 hrs; format: organism-based; details: in vitro; how it was run: as §2
[10] = system: Staphylococcus epidermidis; test: Antimicrobial activity against Staphylococcus epidermidis ATCC 12228 assessed as growth inhibition of planktonic forms incubated for 24 hrs; format: organism-based; details: in vitro; how it was run: as §2
Pseudomonas aeruginosa [11] = test: Antibiofilm activity against Pseudomonas aeruginosa ATCC 15442 assessed as inhibition of biofilm formation at 100 ug/ml incubated for 24 hrs by crystal violet-staining based assay; format: functional; details: ATCC 15442, 24 h
Bacteria = test: Inhibition of recombinant bacterial SrtA at 100 uM using 5-FAM/QXL 520 Sortase as substrate preincubated for 10 mins followed by substrate addition and measured every 5 mins for 60 mins by fluorescence assay
How it was run: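 FRET kit assay: 2.5 µg/ml recombinant SrtA, 4 µM fluorescent peptide substrate, compound at 100 µM in 1% DMSO. Compound and enzyme added first, then substrate. Fluorescence (Ex/Em 490/520 nm) recorded every 5 min for 60 min. Substrate without enzyme served as negative control and 4-(hydroxymercuri)benzoic acid as positive control.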

Escherichia coli [12] = test: Antibiofilm activity against Escherichia coli ATCC 25922 assessed as inhibition of biofilm formation at 100 ug/ml incubated for 24 hrs by crystal violet-staining based assay; format: functional; details: ATCC 25922, 24 h

inhibition (Bacteria) | Structure (SMILES) | MBIC50 (Staphylococcus aureus [1]) | MBIC50 (Escherichia coli [2]) | MBIC50 [3] | MIC (Staphylococcus aureus [4]) [µg/mL] | MIC (Staphylococcus aureus [5]) [µg/mL] | MIC (Pseudomonas aeruginosa [6]) [µg/mL] | MBIC50 (Staphylococcus aureus [7]) | MBIC50 (Pseudomonas aeruginosa [8]) | MIC (Escherichia coli [9]) [µg/mL] | MIC [10] [µg/mL] | inhibition (Staphylococcus aureus [1]) | inhibition (Escherichia coli [2]) | inhibition [3] | inhibition (Staphylococcus aureus [7]) | inhibition (Pseudomonas aeruginosa [8]) | MBIC90 (Staphylococcus aureus [7]) [µg/mL] | inhibition at 100 µg/mL (Pseudomonas aeruginosa [11]) [%] | inhibition at 100 µg/mL (Escherichia coli [12]) [%]
– | FC(F)(F)c1ccc(-c2cn3nc(-c4c[nH]c5ccccc45)sc3n2)cc1 | inactive | inactive | inactive | > 100 | > 100 | > 100 | inactive | inactive | > 100 | > 100 | – | – | – | – | – | – | – | –
– | Cn1cc(-c2nn3cc(-c4ccc([N+](=O)[O-])cc4)nc3s2)c2ccccc21 | 3 µM | 34.3 µM | 21 µM | > 100 | > 100 | > 100 | 21 µM | 30.1 µM | > 100 | > 100 | Dose-dependent effect | Dose-dependent effect | Dose-dependent effect | Dose-dependent effect | Dose-dependent effect | – | – | –
– | Br.Cn1cc(-c2nn3cc(-c4ccc(F)cc4)nc3s2)c2cc(Br)ccc21 | inactive | inactive | inactive | > 100 | > 100 | > 100 | inactive | inactive | > 100 | > 100 | – | – | – | – | – | – | – | –
– | Br.Cn1cc(-c2nn3cc(-c4ccc([N+](=O)[O-])cc4)nc3s2)c2cc(Br)ccc21 | 3.1 µM | 19.6 µM | 71.7 µM | > 100 | > 100 | > 100 | 20.9 µM | 38.6 µM | > 100 | > 100 | Dose-dependent effect | Dose-dependent effect | Dose-dependent effect | Dose-dependent effect | Dose-dependent effect | – | – | –
inactive | Br.COc1cccc(-c2cn3nc(-c4cn(C)c5ccccc45)sc3n2)c1 | 28 µM | – | 41.9 µM | > 100 | > 100 | > 100 | 1.8 µM | – | > 100 | > 100 | Dose-dependent effect | – | Dose-dependent effect | Dose-dependent effect | – | 23.3 | < 15 | < 15
– | Br.COc1cccc(-c2cn3nc(-c4c[nH]c5ccccc45)sc3n2)c1 | 37 µM | 69.7 µM | 33.4 µM | > 100 | > 100 | > 100 | 80.2 µM | 80.2 µM | > 100 | > 100 | Dose-dependent effect | Dose-dependent effect | Dose-dependent effect | Dose-dependent effect | Dose-dependent effect | – | – | –
– | Br.Clc1ccc2[nH]cc(-c3nn4cc(-c5ccccc5)nc4s3)c2c1 | inactive | inactive | inactive | > 100 | > 100 | > 100 | inactive | inactive | > 100 | > 100 | – | – | – | – | – | – | – | –
– | Cn1cc(-c2nn3cc(-c4ccc(C(F)(F)F)cc4)nc3s2)c2ccccc21 | inactive | inactive | inactive | > 100 | > 100 | > 100 | inactive | inactive | > 100 | > 100 | – | – | – | – | – | – | – | –
